Reference: ChEMBL document CHEMBL3286094, “Synthesis and biological evaluation of novel bisbenzimidazoles as Escherichia coli topoisomerase IA inhibitors and potential antibacterial agents” (J Med Chem, 2014)

Legend:
[1] = tested on: Escherichia coli; experiment: Bactericidal activity against ampicillin/chloramphenicol/ciprofloxacin/gentamicin/tetracycline-resistant Escherichia coli 401 by agar plating method; type: functional
[2] = tested on: Escherichia coli; experiment: Antibacterial activity against chloramphenicol/ampicillin/kanamycin/trimethoprim/ciprofloxacin/nalidixic acid-resistant Escherichia coli 132 assessed as growth inhibition after 18 to 24 hrs by broth microdilution method; type: functional
[3] = tested on: Escherichia coli; experiment: Bactericidal activity against chloramphenicol/ampicillin/kanamycin/trimethoprim/ciprofloxacin/nalidixic acid-resistant Escherichia coli 151 by agar plating method; type: functional
[4] = tested on: Escherichia coli; experiment: Antibacterial activity against Escherichia coli DH5[alpha] assessed as growth inhibition after 18 to 24 hrs by broth microdilution method; type: functional
[5] = tested on: Escherichia coli; experiment: Antibacterial activity against multidrug-resistant Escherichia coli IS 54 isolated from water source assessed as growth inhibition after 18 to 24 hrs by broth microdilution method; conditions: IS 54, Water
[6] = tested on: Escherichia coli; experiment: Bactericidal activity against Escherichia coli ATCC 25922 by agar plating method; type: functional
[7] = tested on: Escherichia coli; experiment: Bactericidal activity against ampicillin/tetracycline/piperacillin-resistant Escherichia coli WB31 isolated from water source by agar plating method
[8] = tested on: Escherichia coli; experiment: Antibacterial activity against multidrug-resistant Escherichia coli IP9 isolated from water source assessed as growth inhibition after 18 to 24 hrs by broth microdilution method
[9] = tested on: Escherichia coli; experiment: Antibacterial activity against cefazolinl/ampicillin/piperacillin/cefuroxime/cefepime/cefotaxime/tetracycline/trimethoprim-resistant Escherichia coli KK16 isolated from water source assessed as growth inhibition after 18 to 24 hrs by broth microdilution method
[10] = tested on: Escherichia coli; experiment: Bactericidal activity against ampicillin/tetracycline-resistant Escherichia coli IP18 isolated from water source by agar plating method
[11] = tested on: Escherichia coli; experiment: Antibacterial activity against ampicillin/chloramphenicol/ciprofloxacin/gentamicin/tetracycline-resistant Escherichia coli 401 assessed as growth inhibition after 18 to 24 hrs by broth microdilution method; type: functional
[12] = tested on: Escherichia coli; experiment: Antibacterial activity against ampicillin/trimethoprim/piperacillin-resistant Escherichia coli MKNJ isolated from water source assessed as growth inhibition after 18 to 24 hrs by broth microdilution method
[13] = tested on: Escherichia coli; experiment: Antibacterial activity against Escherichia coli ATCC 25922 assessed as growth inhibition after 18 to 24 hrs by broth microdilution method; type: functional
[14] = tested on: Escherichia coli; experiment: Antibacterial activity against ampicillin/ciprofloxacin/gentamicin/tetracycline-resistant Escherichia coli 555 assessed as growth inhibition after 18 to 24 hrs by broth microdilution method; type: functional
[15] = tested on: Escherichia coli; experiment: Bactericidal activity against ampicillin/kanamycin/trimethoprim/tetracyclin/ciprofloxacin/nalidixic acid-resistant Escherichia coli 81 by agar plating method; type: functional
[16] = tested on: Escherichia coli; experiment: Bactericidal activity against tetracycline/trimethoprim-resistant Escherichia coli IST isolated from water source by agar plating method
[17] = tested on: Escherichia coli; experiment: Bactericidal activity against ampicillin/ciprofloxacin/gentamicin/tetracycline-resistant Escherichia coli 555 by agar plating method; type: functional
[18] = tested on: Escherichia coli; experiment: Antibacterial activity against ampicillin/chloramphenicol/tetracycline/trimethoprim/ciprofloxacin-resistant Escherichia coli KK45 isolated from water source assessed as growth inhibition after 18 to 24 hrs by broth microdilution method
[19] = tested on: Escherichia coli; experiment: Bactericidal activity against multidrug-resistant Escherichia coli IS 54 isolated from water source by agar plating method; conditions: IS 54, Water
[20] = tested on: Escherichia coli; experiment: Bactericidal activity against ampicillin/trimethoprim/cefazolinl/piperacillin/cefuroxime/cefoxitine/cefepime/cefotaxime-resistant Escherichia coli KP21 isolated from water source by agar plating method
[21] = tested on: Escherichia coli; experiment: Bactericidal activity against cefazolinl/ampicillin/piperacillin/cefuroxime/cefepime/cefotaxime/tetracycline/ciprofloxacin-resistant Escherichia coli NG3 isolated from water source by agar plating method
[22] = tested on: Escherichia coli; experiment: Bactericidal activity against chloramphenicol/ampicillin/kanamycin/trimethoprim/ciprofloxacin/nalidixic acid-resistant Escherichia coli 132 by agar plating method; type: functional
[23] = tested on: Escherichia coli; experiment: Antibacterial activity against ampicillin/trimethoprim/nalidixic acid-resistant Escherichia coli 118 assessed as growth inhibition after 18 to 24 hrs by broth microdilution method; type: functional
[24] = tested on: Escherichia coli; experiment: Bactericidal activity against ampicillin/tetracycline/gentamicin-resistant Escherichia coli 451 by agar plating method; type: functional
[25] = tested on: Escherichia coli; experiment: Bactericidal activity against chloramphenicol/ampicillin/trimethoprim/ciprofloxacin/nalidixic acid-resistant Escherichia coli 59 by agar plating method; type: functional
[26] = tested on: Escherichia coli; experiment: Antibacterial activity against chloramphenicol/ampicillin/trimethoprim/ciprofloxacin/nalidixic acid-resistant Escherichia coli 59 assessed as growth inhibition after 18 to 24 hrs by broth microdilution method; type: functional
[27] = tested on: Escherichia coli; experiment: Antibacterial activity against cefazolinl/ampicillin/piperacillin/cefuroxime/cefepime/cefotaxime/tetracycline/ciprofloxacin-resistant Escherichia coli NG3 isolated from water source assessed as growth inhibition after 18 to 24 hrs by broth microdilution method
[28] = tested on: Escherichia coli; experiment: Bactericidal activity against chloroamphenicol/ampicillin/kanamycin/trimethoprim/ciprofloxacin/nalidixic acid-resistant Escherichia coli 85 by agar plating method; type: functional
[29] = tested on: Escherichia coli; experiment: Bactericidal activity against ampicillin/trimethoprim/piperacillin-resistant Escherichia coli MKNJ isolated from water source by agar plating method
[30] = tested on: Escherichia coli; experiment: Antibacterial activity against ciprofloxacin-resistant Escherichia coli 72 assessed as growth inhibition after 18 to 24 hrs by broth microdilution method; type: functional
[31] = tested on: Escherichia coli; experiment: Antibacterial activity against ampicillin/trimethoprim/cefazolinl/piperacillin/cefuroxime/cefoxitine/cefepime/cefotaxime-resistant Escherichia coli KP21 isolated from water source assessed as growth inhibition after 18 to 24 hrs by broth microdilution method
[32] = tested on: Escherichia coli; experiment: Antibacterial activity against ampicillin/tetracycline/gentamicin-resistant Escherichia coli 451 assessed as growth inhibition after 18 to 24 hrs by broth microdilution method; type: functional
[33] = Inhibition of Escherichia coli DNA topoisomerase-1A using supercoiled pHOT1 plasmid DNA as substrate assessed as inhibition of DNA relaxation after 30 mins by agarose gel electrophoresis
Procedure, shortened: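 Supercoiled plasmid DNA incubated with E. coli Topo IA in the presence of compound at […]. Relaxation products were resolved by electrophoresis on 1% agarose gel.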

[34] = tested on: Escherichia coli; experiment: Antibacterial activity against chloroamphenicol/ampicillin/kanamycin/trimethoprim/ciprofloxacin/nalidixic acid-resistant Escherichia coli 85 assessed as growth inhibition after 18 to 24 hrs by broth microdilution method; type: functional
[35] = tested on: Escherichia coli; experiment: Bactericidal activity against Escherichia coli DH5[alpha] by agar plating method; type: functional

COc1ccc(-c2nc3ccc(-c4nc5ccc(N6CCN(c7ccncc7)CC6)cc5[nH]4)cc3[nH]2)cc1OC
1.7 µg/mL: MIC90 [5] | MIC90 [9] | MIC90 [23]
0.5 µg/mL: MIC50 [4]
1 µg/mL: MIC50 [5] | MIC50 [9] | MIC50 [11] | MBC [16] | MIC50 [23] | MIC50 [26] | MIC50 [27] | MIC50 [30] | MBC [35]
1.6 µg/mL: MIC90 [11] | MIC90 [30]
3.6 µg/mL: MIC90 [8] | MIC90 [26] | MIC90 [31] | MIC90 [32] | MIC90 [34]
58.6 µg/mL: MIC90 [14]
4 µg/mL: MBC [6] | MBC [7] | MBC [10] | MBC [15] | MBC [20] | MBC [22] | MBC [24] | MBC [25] | MBC [28] | MBC [29]
64 µg/mL: MBC [17]
16 µg/mL: MIC50 [14]
1.8 µg/mL: MIC90 [4] | MIC90 [27]
6.2 µM: IC50 [33]
3.7 µg/mL: MIC90 [2] | MIC90 [12] | MIC90 [13] | MIC90 [18]
2 µg/mL: MBC [1] | MIC50 [2] | MBC [3] | MIC50 [8] | MIC50 [12] | MIC50 [13] | MIC50 [18] | MBC [19] | MBC [21] | MIC50 [31] | MIC50 [32] | MIC50 [34]

CCCN1CCN(c2ccc3nc(-c4ccc5nc(-c6ccc(OC)c(OC)c6)[nH]c5c4)[nH]c3c2)CC1
29.8 µg/mL: MIC90 [14]
7.5 µg/mL: MIC90 [26]
3.7 µg/mL: MIC90 [9]
15.4 µg/mL: MIC90 [8]
128 µg/mL: MBC [22]
15.2 µg/mL: MIC90 [34]
3 µM: IC50 [33]
2 µg/mL: MIC50 [4] | MIC50 [9] | MIC50 [23] | MIC50 [30]
118 µg/mL: MIC90 [2]
12.5 µg/mL: MIC90 [13]
14.8 µg/mL: MIC90 [5] | MIC90 [31]
3.4 µg/mL: MIC90 [30]
4 µg/mL: MIC50 [11] | MIC50 [12] | MIC50 [18] | MIC50 [26] | MIC50 [27] | MIC50 [32] | MBC [35]
16 µg/mL: MBC [3] | MBC [6] | MBC [7] | MIC50 [14] | MBC [15] | MBC [16] | MBC [19] | MBC [20] | MBC [28]
32 µg/mL: MBC [17]
7.2 µg/mL: MIC90 [11]
7.7 µg/mL: MIC90 [18]
8 µg/mL: MBC [1] | MIC50 [5] | MIC50 [8] | MBC [10] | MIC50 [13] | MBC [21] | MBC [24] | MBC [25] | MBC [29] | MIC50 [31] | MIC50 [34]
3.2 µg/mL: MIC90 [4] | MIC90 [23]
64 µg/mL: MIC50 [2]
7.6 µg/mL: MIC90 [12] | MIC90 [27] | MIC90 [32]
